High-throughput results deposited in PubChem by several laboratories.
Sampled rows, rich in hits. Any-hit rate of the full collection: about 4.5%.
MrgX1 PAM – human MrgX1 positive allosteric modulation, primary screen. AID 588675. B-score at 10 µM. MrgX1-HEK293, Fluo-4 calcium flux, FDSS; stronger effect = higher value. 310,000 tested, 0.63% active. Q96LB2;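 active = plate-corrected calcium response at least 3 library SD above typical, normal starting fluorescence, not activating the receptor alone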;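 also: compound read alongside a low EC10 to EC30 dose of BAM8-22 agonist; peak minus trough fluorescence over baseline measured at the second addition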
PHOSPHO1 inh – blocks human PHOSPHO1 phosphatase activity; inhibition, % at 13.3 µM; 290,000 tested, 1.1% active; AID 1565; recombinant PHOSPHO1, absorbance phosphatase assay; in the data active = inhibition above about 60%
Target sequence (Q8TCT1 whole entry, looked up): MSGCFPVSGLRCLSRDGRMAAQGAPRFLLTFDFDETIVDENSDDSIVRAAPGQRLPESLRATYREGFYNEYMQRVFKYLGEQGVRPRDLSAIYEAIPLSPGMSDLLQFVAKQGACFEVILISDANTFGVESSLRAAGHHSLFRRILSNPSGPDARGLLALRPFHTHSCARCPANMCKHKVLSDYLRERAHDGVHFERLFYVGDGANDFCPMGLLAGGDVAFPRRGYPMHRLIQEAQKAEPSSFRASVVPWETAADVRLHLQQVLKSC
RGS4 block – inhibitors of human RGS4; P49798; HEK293 M3R/RGS4 inducible, Fluo-4 calcium flux; stronger effect = higher value; triggered by carbachol at its EC20; B-score at 10 µM; 310,000 tested, 0.45% active; AID 463165;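 active = B-score, a plate-corrected calcium signal, over three deviations above library mean, with baseline fluorescence within five deviations of library mean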;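 also: RGS4 expression induced by doxycycline in cells with stable M3 receptor; B-score is computed from the integrated fluorescence ratio over baseline after carbachol; higher B-score means a larger calcium signal and so more RGS4 inhibition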
Target sequence (P49798 whole entry, looked up): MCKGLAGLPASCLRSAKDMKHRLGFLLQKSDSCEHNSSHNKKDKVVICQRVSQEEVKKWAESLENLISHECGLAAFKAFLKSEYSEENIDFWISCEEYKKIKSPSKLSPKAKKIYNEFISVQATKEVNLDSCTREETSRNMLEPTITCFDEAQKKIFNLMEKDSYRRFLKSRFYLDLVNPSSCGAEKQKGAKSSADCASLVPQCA
RGS4 pot – potentiators or activators of RGS4. AID 463111. B-score at 10 µM. 310,000 tested, 0.92% active. HEK293 M3R/inducible RGS4, carbachol calcium flux Fluo4; stronger effect = lower value;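 active = B-score of the integrated calcium signal more than 4 SD below the library mean, with starting fluorescence not abnormally high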;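 also: negative B-score means reduced calcium response which marks RGS4 activation or potentiation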
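System: HEK293 FlpIn-TREx cells, stable M3R, doxycycline-inducible RGS4. Timing: overnight RGS4 induction, 30 min dye load 37 °C, 20 min compound RT. Also added: carbachol, ECmax concentration. Measured by: Fluo4 fluorescence kinetic imaging of calcium. Evaluation: integrated calcium ratio converted to B score.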
MrgX1 ag – agonists of human MrgX1 receptor | Q96LB2 | MrgX1-HEK293 cells, Fluo-4 calcium fluorescence, agonist mode; stronger effect = higher value | B-score at 10 µM | 310,000 tested, 0.44% active | AID 588627;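 active = calcium response B-score plate-corrected fluorescence ratio at least 3 library SD, with starting fluorescence B-score inside 5 SD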
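System – MrgX1-expressing HEK293 cells · Incubation – cells plated overnight, dye loaded 0.5 h 37 °C, 0.5 h room temperature · Technique – kinetic Fluo-4 NW fluorescence of intracellular calcium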
MrgX1 antag – antagonists of human MrgX1 receptor | Q96LB2 | MRGX1-HEK293 calcium flux, Fluo-4, BAM8-22 antagonism; stronger effect = lower value | B-score at 10 µM | 310,000 tested, 1.3% active | AID 588676;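 active = calcium-response B-score plate-corrected more than 3 library SD below zero, starting fluorescence within 5 deviations, no agonist response on first addition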;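 also: peak minus trough fluorescence over baseline after final BAM8-22 challenge near maximal dose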
MrgX1 antag conf – human MrgX1 receptor antagonism, re-confirmation screen; 2,300 tested, 19% active; remaining BAM8-22 calcium response % of control (stronger effect = lower value), % at 10 µM; shares compounds with MrgX1 antag; MrgX1-HEK293, BAM8-22 calcium flux, Fluo-4; stronger effect = lower value; AID 602420;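 active = remaining agonist calcium response no higher than 100% minus 3 SD of agonist-only control wells, with starting fluorescence near control levels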;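 also: agonist BAM8-22 given at a near maximal EC90 to ECmax level; peak minus minimum fluorescence divided by baseline after agonist addition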
HEK293 Ca flux – counter-screen for MrgX1 antagonists: effect in parental HEK293 cells; shares compounds with MrgX1 antag; Fluo-4 calcium fluorescence, FDSS; fluorescence ratio F(max-min)/F0 at 10 µM; 4,000 tested, 2% active; AID 624111;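 active = duplicate-averaged calcium fluorescence ratio at least three times the standard deviation of buffer wells, a nonspecific response in parental cells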
HEK293 Ca counter – activity in parental HEK293 cells without MrgX1 | shares compounds with MrgX1 antag | parental HEK293 calcium flux, Fluo-4 fluorescence ratio; stronger effect = higher value | fluorescence ratio F(max-min)/F0 at 10 µM | 4,000 tested, 0.4% active;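 active = calcium fluorescence ratio, averaged over duplicates, at least 3 SD of the buffer-well ratio, meaning a nonspecific response in receptor-free cells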;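 also: untransfected parental HEK293 lacking MrgX1 used as counterscreen for MrgX1 allosteric activators; fluorescence change taken during the second addition on a kinetic imager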
HEK293 Ca cntr2 – MrgX1 activator counter-screen hit in parental HEK293 cells. shares compounds with MrgX1 antag. Fluo-4 calcium fluorescence (FDSS); stronger effect = higher value. fluorescence ratio F(max-min)/F0 at 10 µM. 4,000 tested, 8.7% active;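 active = calcium fluorescence ratio at least three times the spread of buffer wells, meaning a non-specific response in parental cells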
A number is an active result; 0 = inactive; - = not tested or not shown.

SMILES	MrgX1 PAM	PHOSPHO1 inh	RGS4 block	RGS4 pot	MrgX1 ag	MrgX1 antag	MrgX1 antag conf	HEK293 Ca flux	HEK293 Ca counter	HEK293 Ca cntr2
O=C(N/C(=C\c1ccco1)C(=O)N1CCCC1CO)c1ccccc1 (stereo not drawn)	0	0	0	0	0	0	-	-	-	-
O=C(NCCc1ccccc1)NC1CCCCC1	0	0	0	0	0	-4.8	0	0	0	0
Cc1cc2cc3c(cc2nc1SCC(=O)N1c2ccccc2CC1C)OCO3 (stereo not drawn)	0	0	0	0	0	-5.02	83.9%	0	0	0
COc1ccc(C(=O)Nc2ccnn2C2CCN(Cc3cnn(C)c3)CC2)cc1	0	0	0	0	0	0	-	-	-	-
Cc1ccc(Nc2c(-c3ccc(C)o3)nc3ncccn23)cc1	0	0	0	0	0	0	-	-	-	-
NS(=O)(=O)c1cccc(NC(=O)Nc2ccc(Cl)cc2)c1	0	0	0	0	0	-6.3	83%	0	0	0
Oc1cc(O)cc(-c2cc3ccc(O)cc3o2)c1	0	-	0	0	0	-5.97	0	0	0	0
COc1ccc(OCC(=O)N/N=C(\C)CC(=O)Nc2cccc([N+](=O)[O-])c2)cc1	0	0	0	0	0	-11.4	0	0	0	0
CC1Cc2ccccc2N1C(=O)CSc1nc2cc3c(cc2cc1C#N)OCO3 (stereo not drawn)	0	0	-	-	0	-8.51	0	0	0	0
COc1ccc(-n2nnnc2S(=O)(=O)Cc2ccc(C(=O)O)cc2)cc1	0	0	0	0	0	-8.25	0	0	0	0
CCOc1cc(/C=C2\C(=O)N(c3ccc(C(N)=O)cc3)N=C2C)ccc1OC(=O)c1cccs1	0	0	0	0	0	0	-	-	-	-
COCCNC(=O)/C(C#N)=C/c1c(F)cccc1Cl	0	0	0	0	0	0	-	-	-	-
CCSc1nsc(NC(=O)Nc2cccc(F)c2)n1	0	0	0	0	0	-7.4	78%	0	0	0
Oc1ccc(C=Nc2ccc(N3CCOCC3)cc2)c(O)c1	0	0	0	0	0	0	-	-	-	-
COc1ccc(N=N/C(=C\O)C(=O)c2cccs2)cc1	0	0	0	0	0	0	-	-	-	-
Cn1nc(C(=O)NCCCN2CCCCC2)c2c1-c1ccccc1S(=O)(=O)C2	0	0	0	0	0	0	-	-	-	-
O=C(CCSc1ccccc1)NCc1cccnc1	0	0	0	0	0	-5.5	85%	0	0	0
CC(C)OC(=O)CSc1nc(-c2ccc(F)cc2)nc2ccc(F)cc12	0	0	0	0	0	-10	0	0	0	0
O=C(O)CCN1C(=O)NC2(CCCC2)C1=O	0	0	0	0	0	-7.3	0	0	0	0
COc1ccc(Cc2cnc(N)s2)cc1	0	0	0	0	0	-11.9	79.4%	0	0	0
CC1=C(C(=O)OCC2CCCO2)C(c2coc3ccccc3c2=O)C2=C(CCCC2=O)N1 (stereo not drawn)	0	0	0	0	0	0	-	-	-	-
OCCCc1n[nH]c(=S)n1-c1ccccc1	0	0	0	0	0	0	-	-	-	-
COC(C(=O)NC(C(C)C)C(C)C)c1ccccc1 (stereo not drawn)	0	0	0	0	0	-5.9	0	0	0	0
CCC(NC(=O)c1ccccc1NC(=O)c1ccco1)C(=O)O (stereo not drawn)	0	0	0	0	0	-7.6	0	0	0	0
CCC(C)NCCOc1cccc(Br)c1 (stereo not drawn)	0	0	0	0	0	-4.97	0	0	0	0
SMILES	MrgX1 PAM	PHOSPHO1 inh	RGS4 block	RGS4 pot	MrgX1 ag	MrgX1 antag	MrgX1 antag conf	HEK293 Ca flux	HEK293 Ca counter	HEK293 Ca cntr2
O=C(O)c1ccccc1OCC1CCCO1 (stereo not drawn)	0	0	0	0	0	0	-	-	-	-
COC(=O)c1cc(NC(=O)c2ccc(-c3ccccc3)cc2)ccc1Cl	0	0	0	0	0	-8.1	0	0	0	0
Cc1nc(CC(=O)c2ccc(O)c(C)c2O)cs1	0	0	0	0	0	0	-	-	-	-
O=C(Cc1ccc([N+](=O)[O-])cc1)N1N=C(c2ccncc2)CC1(O)C(F)(F)F (stereo not drawn)	0	0	0	0	0	0	-	-	-	-
CCOC(=O)C1CCCN(C(=O)C(C)Oc2ccc(Cl)cc2Cl)C1 (stereo not drawn)	0	0	0	0	0	0	-	-	-	-
O=[N+]([O-])c1c(Nc2cccc(O)c2)cc(Cl)c2nonc12	0	0	0	0	0	-11	0	0	0	0
COCCn1nnnc1C(c1ccc(C(F)(F)F)cc1)N1CCOCC1 (stereo not drawn)	0	0	0	0	0	-5.56	0	0	0	0
COc1ccc(-c2sc(Nc3ccccc3)n[n+]2-c2ccc(F)cc2)cc1Br	0	0	0	0	0	0	-	-	-	-
O=C(CNS(=O)(=O)c1ccc([N+](=O)[O-])cc1)N/N=C/c1ccc(O)cc1O	0	0	0	0	0	-13	40%	0	63	0
CC(=O)N1CCN(c2ccccc2NC(=O)Cc2ccc(Cl)cc2)CC1	0	0	0	0	0	0	-	-	-	-
Cc1sc2ncnc(SCC(=O)NNC(=O)COc3cccc4ccccc34)c2c1C	0	0	0	0	0	0	-	-	-	-
CCCCCN1CC(=O)N2Cc3[nH]c4ccccc4c3C[C@H]2C1=O	0	0	0	0	0	-19	0	0	0	0
CCOC(=O)c1c(NC(=O)OC)sc(C(=O)N(CC)CC)c1C	0	0	0	0	0	-4.71	0	0	0	0
CC(C(=O)O)n1cc(Cl)cn1 (stereo not drawn)	0	0	0	0	0	0	-	-	-	-
CN1CCN(C2CCCCCC2)CC1	0	0	0	0	0	-5.3	0	0	0	0
Cc1ccc(/C=C/C(=O)NCCc2c[nH]c3ccccc23)o1	0	0	0	0	0	0	-	-	-	-
COc1ccc(S(=O)(=O)NCc2csc(-c3cccnc3)n2)cc1	0	0	0	0	0	0	-	-	-	-
N#C/C(=C/c1ccc(F)cc1)c1nnc(NC(=O)c2ccccc2)s1	0	0	0	0	0	0	-	-	-	-
